From article PMC3086571 (Organometallics, 2011)

Tests used:
[1] = test system: SW480 cells (colon carcinoma); test: MTT cytotoxicity assay, SW480; assay type: cell-based; settings: Homo sapiens, SW480, 96 h, read-out: IC50 SW480
Procedure, shortened: (§1)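 Adherent monolayers grown in supplemented MEM with 10% heat-inactivated FBS at 37 °C, 5% CO2. Cells were trypsinised and seeded at 4 × 10^3 (A549), 1.5 × 10^3 (CH1) or 2.5 × 10^3 (SW480) per well, then left 24 h. Compound dilutions in complete medium were applied for 96 h. MTT was added for 4 h and formazan dissolved in DMSO; OD read at 550/690 nm versus untreated controls. IC50 was interpolated from the curves; ≥3 independent experiments, triplicates.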

[2] = test system: topoisomerase II; settings: electrophoretic assay with plasmid DNA; cited from earlier work
[3] = test system: A549 cells (nonsmall cell lung carcinoma); test: MTT cytotoxicity assay, A549; assay type: cell-based; settings: Homo sapiens, A549, 96 h, read-out: IC50 A549
Procedure, shortened: as §1

[4] = test system: CH1 cells (ovarian carcinoma); test: MTT cytotoxicity assay, CH1; assay type: cell-based, human; settings: for IC50: Homo sapiens, CH1, 96 h, read-out: IC50 CH1; for capacity of inhibiting tumor cell proliferation in vitro: CH1 ovarian cancer cells
Procedure, shortened: as §1

[5] = Aqueous stability; assay type: physicochemical; settings: water, 25 °C, after 18 or 24 h incubation
[6] = test system: rat skeletal myoblasts; settings: in vitro, preliminary; cited from earlier work
[7] = Aqueous stability; assay type: physicochemical; settings: for Stability (amount of aqua complex in the solution), 1H NMR: D2O, after 18 or 24 h incubation (NMR: 18 h)
Procedure, shortened: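 Test compound (1−2 mg/mL) dissolved in D2O; 1H NMR spectra recorded immediately after dissolution and again after 18 h to follow chlorido-to-aqua exchange.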

Compound | Stability (amount of aqua complex in the solution), CZE-ICP-MS [5] [%] | Stability (amount of aqua complex in the solution), 1H NMR [7] [%] | free ligand from decomposition of the aqua species ([7]; aqueous solution, over 24 h) | IC50 [1] [µM] | topoisomerase II inhibition [2] | IC50 [3] [µM] | IC50 [4] [µM] | cytotoxic activity in rat skeletal myoblasts [6] | capacity of inhibiting tumor cell proliferation in vitro [4] | sensitivity of CH1 cells relative to SW480 cells ([4]; ratio of IC50 SW480 / CH1)
CC1COc2c(N3CCN(C)CC3)c(F)cc3c(=O)c(C(=O)O)cn1c23 (centres unmarked) [oflo-H, ofloxacin, reference compound] | – | – | – | > 320 | very little topoisomerase II inhibition | > 320 | > 320 | – | – | –
CCn1nc(C(=O)O)c(=O)c2cc3c(cc21)OCO3 [cin-H, cinoxacin] | – | – | – | > 320 | – | > 320 | > 320 | – | – | –
CCn1cc(C(=O)O)c(=O)c2ccc(C)nc21 [nal-H, nalidixic acid] | – | – | – | > 320 | – | > 320 | > 320 | – | – | –

The next lines start with results.

Stability (amount of aqua complex in the solution), CZE-ICP-MS [5] [%] | Stability (amount of aqua complex in the solution), 1H NMR [7] [%] | free ligand from decomposition of the aqua species ([7]; aqueous solution, over 24 h) | Compound | IC50 [1] [µM] | topoisomerase II inhibition [2] | IC50 [3] [µM] | IC50 [4] [µM] | cytotoxic activity in rat skeletal myoblasts [6] | capacity of inhibiting tumor cell proliferation in vitro [4] | sensitivity of CH1 cells relative to SW480 cells ([4]; ratio of IC50 SW480 / CH1)
56 | 45 | more than 40% | CC1COc2c(N3CCN(C)CC3)c(F)cc3c(=O)c(C(=O)[O-])cn1c23.Cc1ccc(C(C)C)cc1.[Cl-].[Ru+2] (centres unmarked) [Compound 1, chlorido(η^6-p-cymene)(ofloxacinato-κ^2O,O)ruthenium(II)] | – | very little topoisomerase II inhibition | – | – | no significant activity | moderate | about 10 times
93 | 94 | – | Chlorido(η^6-p-cymene)(nalidixicato-κ^2O,O)ruthenium(II) [Compound 2] | – | – | – | – | – | inactive | –
87 | 90 | – | Chlorido(η^6-p-cymene)(cinoxacinato-κ^2O,O)ruthenium(II) [Compound 3] | – | – | – | – | – | inactive | –
